Key:
[1] = biological target: Tyrosine-protein kinase JAK1 (Homo sapiens) (UniProt P23458); assay: Binding affinity to wild-type human partial length JAK1 JH1 catalytic domain (V856 to K1154 residues) expressed in bacterial expression system assessed as residual binding level at 1 uM by Kinomescan method relative to control
BaF3 = assay: Antiproliferative activity against mouse BAF3 cells assessed as reduction in cell viability after 72 hrs by MTS assay; assay type: cell-based; conditions: BaF3, 72 h
[2] = Metabolic stability in mouse liver microsomes assessed as parent compound remaining at 1 uM after 30 mins in presence of NADPH by LC/MS/MS analysis; assay type: ADME, Microsome; conditions: read-out: Stability
In short: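 Compound at 1 μM final with 0.5 mg/mL microsomal protein in 100 mM phosphate buffer pH 7.4 at 37 °C, started by adding an NADPH-regenerating system. Reactions were quenched with cold acetonitrile at 0 and 30 min and spun down. Supernatant was analysed by LC-MS/MS. The 0-min sample, quenched before NADPH addition, was set as 100%, and percent parent remaining came from peak areas.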

[3] = biological target: AP2-associated protein kinase 1 (Homo sapiens) (UniProt Q2M2I8); assay: Binding affinity to human wild-type AAK1 (G25 to L333 residues) expressed in bacterial expression system assessed as residual binding level at 1 uM by Kinomescan method relative to control
[4] = biological target: Serine/threonine-protein kinase 17A (Homo sapiens) (UniProt Q9UEE5); assay: Binding affinity to wild-type human partial length DRAK1 (R32 to E363 residues) expressed in bacterial expression system assessed as residual binding level at 1 uM by Kinomescan method relative to control
[5] = biological target: Ribosomal protein S6 kinase alpha-5 (Homo sapiens) (UniProt O75582); assay: Binding affinity to wild-type human partial length N-terminal RPS6KA5 kinase domain 1 expressed in bacterial expression system assessed as residual binding level at 1 uM by Kinomescan method relative to control
[6] = biological target: RAC-beta serine/threonine-protein kinase (Homo sapiens) (UniProt P31751); assay: Binding affinity to wild-type human partial length AKT2 expressed in bacterial expression system assessed as residual binding level at 1 uM by Kinomescan method relative to control
[7] = system: Receptor-type tyrosine-protein kinase FLT3 (Homo sapiens), P36888 [UNDEFINED MUTATION]; assay: Binding affinity to human partial length FLT3 ITD/D835V double mutant expressed in bacterial expression system assessed as residual binding level at 1 uM by Kinomescan method relative to control
In short: (§1)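 Kinome-wide selectivity panel run by the KINOMEscan method, with the test compound at a single concentration of 1 μM. Wild-type and mutant kinases were profiled in the same screen.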

[8] = biological target: Death-associated protein kinase 3 (Homo sapiens) (UniProt O43293); assay: Binding affinity to wild-type human partial length DAPK3 (M1 to A277 residues) expressed in bacterial expression system assessed as residual binding level at 1 uM by Kinomescan method relative to control
[9] = biological target: Mitogen-activated protein kinase kinase kinase 3 (Homo sapiens) (UniProt Q99759); assay: Binding affinity to wild-type human partial length MAP3K3 (E320 to Y626 residues) expressed in mammalian expression system assessed as residual binding level at 1 uM by Kinomescan method relative to control
[10] = system: Epidermal growth factor receptor (Homo sapiens), P00533 [L858R,T790M]; assay: Binding affinity to human partial length EGFR L858R/T790M double mutant (R669 to V1011 residues) expressed in mammalian expression system assessed as residual binding level at 1 uM by Kinomescan method relative to control; in short: as §1
[11] = biological target: Cyclin-dependent kinase 18 (Homo sapiens) (UniProt Q07002); assay: Binding affinity to wild-type human full length PCTK3 (M3 to F474 residues) expressed in bacterial expression system assessed as residual binding level at 1 uM by Kinomescan method relative to control
In short: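 Single-point kinome-wide KINOMEscan binding panel, test compound at 1 μM, run by the provider's standard protocol.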

[12] = system: Epidermal growth factor receptor (Homo sapiens), P00533 [UNDEFINED MUTATION]; assay: Binding affinity to human partial length EGFR E746-A750del mutant expressed in bacterial expression system assessed as residual binding level at 1 uM by Kinomescan method relative to control; in short: as §1
[13] = biological target: Serine/threonine-protein kinase PAK 5 (Homo sapiens) (UniProt Q9P286); assay: Binding affinity to wild-type human partial length PAK7 (Y400 to H719 residues) expressed in bacterial expression system assessed as residual binding level at 1 uM by Kinomescan method relative to control
[14] = biological target: Vascular endothelial growth factor receptor 3 (Homo sapiens) (UniProt P35916); assay: Binding affinity to wild-type human partial length FLT4 (E821 to E1196 residues) expressed in bacterial expression system assessed as residual binding level at 1 uM by Kinomescan method relative to control
[15] = system: Phosphatidylinositol 4,5-bisphosphate 3-kinase catalytic subunit alpha isoform (Homo sapiens), P42336 [C420R]; assay: Binding affinity to human partial length PIK3CA C420R mutant (R108 to N1068 residues) expressed in mammalian expression system assessed as residual binding level at 1 uM by Kinomescan method relative to control
[16] = system: Receptor-type tyrosine-protein kinase FLT3 (Homo sapiens), P36888 [D835H]; assay: Binding affinity to human partial length FLT3 D835H mutant (V592 to Y969 residues) expressed in bacterial expression system assessed as residual binding level at 1 uM by Kinomescan method relative to control; in short: as §1
[17] = biological target: Serine/threonine-protein kinase PAK 6 (Homo sapiens) (UniProt Q9NQU5); assay: Binding affinity to wild-type human partial length PAK6 (N298 to C681 residues) expressed in bacterial expression system assessed as residual binding level at 1 uM by Kinomescan method relative to control
[18] = biological target: Ephrin type-B receptor 4 (Homo sapiens) (UniProt P54760); assay: Binding affinity to wild-type human partial length EPHB4 (H585 to G892 residues) expressed in bacterial expression system assessed as residual binding level at 1 uM by Kinomescan method relative to control
[19] = system: Epidermal growth factor receptor (Homo sapiens), P00533 [G719C]; assay: Binding affinity to human partial length EGFR G719C mutant (R669 to V1011 residues) expressed in bacterial expression system assessed as residual binding level at 1 uM by Kinomescan method relative to control; in short: as §1
[20] = biological target: Receptor tyrosine-protein kinase erbB-3 (Homo sapiens) (UniProt P21860); assay: Binding affinity to wild-type human partial length ERBB3 (G684 to A987 residues) expressed in mammalian expression system assessed as residual binding level at 1 uM by Kinomescan method relative to control
[21] = biological target: Serine/threonine-protein kinase PLK2 (Homo sapiens) (UniProt Q9NYY3); assay: Binding affinity to wild-type human partial length PLK2 (H58 to F354 residues) expressed in mammalian expression system assessed as residual binding level at 1 uM by Kinomescan method relative to control
[22] = biological target: Receptor tyrosine-protein kinase erbB-2 (Homo sapiens, UniProt P04626); assay: Binding affinity to wild-type human partial length ERBB2 (K646 to V1225 residues) expressed in mammalian expression system assessed as residual binding level at 1 uM by Kinomescan method relative to control
[23] = Oral bioavailability in mouse at 10 mg/kg; assay type: ADME, organism-based; conditions: in vivo

Serine/threonine-protein kinase PAK 6 (Homo sapiens), sequence (Q9NQU5 whole entry, looked up, the tested form may be a part): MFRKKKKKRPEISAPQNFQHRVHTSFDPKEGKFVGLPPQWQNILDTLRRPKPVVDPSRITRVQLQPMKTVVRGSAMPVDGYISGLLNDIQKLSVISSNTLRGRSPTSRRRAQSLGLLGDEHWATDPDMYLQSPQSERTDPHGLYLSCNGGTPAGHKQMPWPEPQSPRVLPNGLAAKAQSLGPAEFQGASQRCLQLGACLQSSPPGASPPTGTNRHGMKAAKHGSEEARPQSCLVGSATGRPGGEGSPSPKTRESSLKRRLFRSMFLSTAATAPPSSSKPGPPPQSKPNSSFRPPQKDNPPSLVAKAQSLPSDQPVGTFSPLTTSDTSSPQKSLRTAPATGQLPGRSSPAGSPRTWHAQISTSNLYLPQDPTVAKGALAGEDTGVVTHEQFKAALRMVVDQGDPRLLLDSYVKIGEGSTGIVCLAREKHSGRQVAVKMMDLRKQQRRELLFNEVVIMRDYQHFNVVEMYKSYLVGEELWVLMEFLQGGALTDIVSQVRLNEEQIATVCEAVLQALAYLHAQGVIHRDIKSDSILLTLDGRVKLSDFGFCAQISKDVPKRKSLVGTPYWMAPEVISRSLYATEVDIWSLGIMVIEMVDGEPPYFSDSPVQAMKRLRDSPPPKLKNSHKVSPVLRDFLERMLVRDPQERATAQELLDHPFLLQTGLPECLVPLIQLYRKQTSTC
Serine/threonine-protein kinase 17A (Homo sapiens), sequence (Q9UEE5 whole entry, the tested form may be a part): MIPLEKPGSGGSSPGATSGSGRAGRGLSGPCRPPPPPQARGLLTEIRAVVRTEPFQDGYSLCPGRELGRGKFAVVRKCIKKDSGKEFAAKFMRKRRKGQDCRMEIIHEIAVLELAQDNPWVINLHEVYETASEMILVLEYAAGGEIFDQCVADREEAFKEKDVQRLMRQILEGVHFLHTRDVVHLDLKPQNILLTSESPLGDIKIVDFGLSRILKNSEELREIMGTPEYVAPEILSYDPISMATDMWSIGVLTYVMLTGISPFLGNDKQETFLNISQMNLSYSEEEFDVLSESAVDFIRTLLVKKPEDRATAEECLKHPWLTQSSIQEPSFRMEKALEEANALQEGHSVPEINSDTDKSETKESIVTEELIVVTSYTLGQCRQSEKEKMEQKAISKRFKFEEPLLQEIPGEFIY
Tyrosine-protein kinase JAK1 (Homo sapiens), sequence (P23458 whole entry, the tested form may be a part): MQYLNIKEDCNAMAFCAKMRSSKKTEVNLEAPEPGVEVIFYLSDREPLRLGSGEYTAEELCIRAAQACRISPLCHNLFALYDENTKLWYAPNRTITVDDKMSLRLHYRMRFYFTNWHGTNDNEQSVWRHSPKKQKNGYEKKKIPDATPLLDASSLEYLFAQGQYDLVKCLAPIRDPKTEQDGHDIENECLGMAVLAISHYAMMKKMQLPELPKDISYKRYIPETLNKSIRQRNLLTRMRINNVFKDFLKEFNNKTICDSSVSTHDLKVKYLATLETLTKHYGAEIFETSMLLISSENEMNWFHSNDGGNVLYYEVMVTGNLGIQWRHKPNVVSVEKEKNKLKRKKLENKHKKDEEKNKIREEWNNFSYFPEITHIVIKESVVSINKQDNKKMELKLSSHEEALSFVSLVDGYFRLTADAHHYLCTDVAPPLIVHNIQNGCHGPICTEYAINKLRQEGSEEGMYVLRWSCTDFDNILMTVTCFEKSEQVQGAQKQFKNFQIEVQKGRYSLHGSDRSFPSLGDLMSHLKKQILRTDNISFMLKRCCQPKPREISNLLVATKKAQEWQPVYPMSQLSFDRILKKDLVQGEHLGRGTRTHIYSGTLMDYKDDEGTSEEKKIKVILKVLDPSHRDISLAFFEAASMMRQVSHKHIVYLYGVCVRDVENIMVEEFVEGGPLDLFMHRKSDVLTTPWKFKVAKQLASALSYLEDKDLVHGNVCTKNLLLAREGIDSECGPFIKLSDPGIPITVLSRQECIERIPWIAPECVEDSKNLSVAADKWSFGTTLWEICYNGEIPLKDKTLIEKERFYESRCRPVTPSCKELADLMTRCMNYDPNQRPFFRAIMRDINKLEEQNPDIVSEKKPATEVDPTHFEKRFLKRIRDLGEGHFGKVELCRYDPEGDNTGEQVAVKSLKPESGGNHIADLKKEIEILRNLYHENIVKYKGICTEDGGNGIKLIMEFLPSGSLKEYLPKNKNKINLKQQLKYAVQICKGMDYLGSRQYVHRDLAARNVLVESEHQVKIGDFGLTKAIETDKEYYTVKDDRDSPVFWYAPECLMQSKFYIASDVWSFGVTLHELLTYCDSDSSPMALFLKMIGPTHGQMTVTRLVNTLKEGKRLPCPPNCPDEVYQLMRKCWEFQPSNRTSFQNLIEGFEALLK
Serine/threonine-protein kinase PLK2 (Homo sapiens), sequence (Q9NYY3 whole entry, looked up, the tested form may be a part): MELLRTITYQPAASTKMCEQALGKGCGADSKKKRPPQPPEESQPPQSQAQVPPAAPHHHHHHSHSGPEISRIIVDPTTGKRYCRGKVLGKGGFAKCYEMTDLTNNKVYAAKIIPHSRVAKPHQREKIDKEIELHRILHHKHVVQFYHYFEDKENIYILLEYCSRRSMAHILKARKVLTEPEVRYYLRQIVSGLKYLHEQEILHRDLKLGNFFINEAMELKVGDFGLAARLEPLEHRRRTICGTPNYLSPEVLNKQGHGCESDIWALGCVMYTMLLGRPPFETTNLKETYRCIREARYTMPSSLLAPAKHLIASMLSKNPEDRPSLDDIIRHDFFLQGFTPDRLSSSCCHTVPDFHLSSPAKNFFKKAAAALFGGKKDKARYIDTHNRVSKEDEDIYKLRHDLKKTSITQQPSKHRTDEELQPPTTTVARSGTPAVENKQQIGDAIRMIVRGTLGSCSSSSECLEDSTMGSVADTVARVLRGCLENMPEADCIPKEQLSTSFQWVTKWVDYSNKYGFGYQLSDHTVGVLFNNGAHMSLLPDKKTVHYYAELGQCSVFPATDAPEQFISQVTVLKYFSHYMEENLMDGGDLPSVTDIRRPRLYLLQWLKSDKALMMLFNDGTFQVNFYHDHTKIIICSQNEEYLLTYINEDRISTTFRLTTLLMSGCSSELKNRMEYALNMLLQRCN
RAC-beta serine/threonine-protein kinase (Homo sapiens), sequence (P31751 whole entry): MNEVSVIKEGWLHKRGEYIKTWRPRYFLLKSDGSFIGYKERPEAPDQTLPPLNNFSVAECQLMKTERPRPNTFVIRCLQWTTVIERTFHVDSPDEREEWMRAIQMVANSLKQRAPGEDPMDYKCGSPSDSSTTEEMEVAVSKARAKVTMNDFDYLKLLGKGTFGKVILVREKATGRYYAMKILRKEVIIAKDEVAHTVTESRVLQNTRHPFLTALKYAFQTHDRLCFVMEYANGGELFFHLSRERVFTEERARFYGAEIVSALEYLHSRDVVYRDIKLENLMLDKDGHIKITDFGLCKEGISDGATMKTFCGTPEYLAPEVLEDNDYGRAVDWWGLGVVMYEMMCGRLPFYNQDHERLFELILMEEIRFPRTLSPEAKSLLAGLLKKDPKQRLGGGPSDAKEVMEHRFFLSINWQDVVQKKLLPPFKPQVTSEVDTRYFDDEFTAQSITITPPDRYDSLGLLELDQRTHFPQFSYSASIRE
Cyclin-dependent kinase 18 (Homo sapiens), sequence (Q07002 whole entry, the tested form may be a part): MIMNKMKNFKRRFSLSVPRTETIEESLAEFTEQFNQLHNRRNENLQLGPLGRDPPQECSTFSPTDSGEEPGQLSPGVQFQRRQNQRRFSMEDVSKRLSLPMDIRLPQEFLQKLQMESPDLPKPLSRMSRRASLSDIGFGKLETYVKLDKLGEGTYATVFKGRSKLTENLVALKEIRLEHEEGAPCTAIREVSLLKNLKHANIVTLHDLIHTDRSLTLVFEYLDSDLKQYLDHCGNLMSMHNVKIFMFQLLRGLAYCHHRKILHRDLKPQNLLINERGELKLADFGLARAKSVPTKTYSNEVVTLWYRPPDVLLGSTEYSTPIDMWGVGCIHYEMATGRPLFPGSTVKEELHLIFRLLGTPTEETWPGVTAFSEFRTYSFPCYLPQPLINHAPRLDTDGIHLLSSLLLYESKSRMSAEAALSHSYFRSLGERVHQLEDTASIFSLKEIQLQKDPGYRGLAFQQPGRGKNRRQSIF
Death-associated protein kinase 3 (Homo sapiens), sequence (O43293 whole entry, looked up, the tested form may be a part): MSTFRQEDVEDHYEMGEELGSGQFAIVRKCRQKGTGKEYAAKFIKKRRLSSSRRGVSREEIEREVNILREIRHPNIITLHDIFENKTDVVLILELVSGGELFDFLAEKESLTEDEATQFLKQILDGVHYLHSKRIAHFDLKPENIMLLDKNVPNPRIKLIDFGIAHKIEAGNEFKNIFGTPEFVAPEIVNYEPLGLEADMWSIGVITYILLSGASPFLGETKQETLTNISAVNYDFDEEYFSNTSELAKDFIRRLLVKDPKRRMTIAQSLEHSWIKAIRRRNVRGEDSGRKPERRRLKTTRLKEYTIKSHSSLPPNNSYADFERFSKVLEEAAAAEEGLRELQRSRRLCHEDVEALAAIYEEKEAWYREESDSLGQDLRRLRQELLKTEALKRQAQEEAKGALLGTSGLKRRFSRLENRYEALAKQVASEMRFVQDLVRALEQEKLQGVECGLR
Mitogen-activated protein kinase kinase kinase 3 (Homo sapiens), sequence (Q99759 whole entry, the tested form may be a part): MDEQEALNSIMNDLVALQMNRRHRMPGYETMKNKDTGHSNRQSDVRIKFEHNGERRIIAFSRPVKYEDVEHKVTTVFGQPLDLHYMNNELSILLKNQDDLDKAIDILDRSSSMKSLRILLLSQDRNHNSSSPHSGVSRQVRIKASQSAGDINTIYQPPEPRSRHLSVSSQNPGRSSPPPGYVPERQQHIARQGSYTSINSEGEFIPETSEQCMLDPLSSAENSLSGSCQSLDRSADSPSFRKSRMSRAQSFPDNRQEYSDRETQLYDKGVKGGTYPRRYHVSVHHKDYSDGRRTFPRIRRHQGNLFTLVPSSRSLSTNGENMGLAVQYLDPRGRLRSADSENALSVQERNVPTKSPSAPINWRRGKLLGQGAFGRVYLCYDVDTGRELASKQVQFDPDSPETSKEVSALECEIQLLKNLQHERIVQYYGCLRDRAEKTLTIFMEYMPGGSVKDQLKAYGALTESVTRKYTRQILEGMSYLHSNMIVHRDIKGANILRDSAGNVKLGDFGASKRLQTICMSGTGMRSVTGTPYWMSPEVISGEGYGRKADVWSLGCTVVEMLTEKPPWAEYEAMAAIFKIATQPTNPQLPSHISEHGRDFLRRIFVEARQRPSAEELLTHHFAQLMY

Compound: C=CC(=O)Nc1cc(Nc2ncc(Cl)c(Nc3ccccc3S(=O)(=O)C(C)C)n2)c(OC)cc1N(C)CCN(C)C
- Activity [1]: 78%
- EC50 (BaF3): > 5 µM
- remaining at 0.5 h, 1 µM [2]: 12%
- Activity [3]: 72%
- Activity [4]: 83%
- Activity [5]: 85%
- Activity [6]: 94%
- Activity [7]: 12%
- Activity [8]: 39%
- Activity [9]: 17%
- Activity [10]: 0.95%
- Activity [11]: 77%
- Activity [12]: 12%
- Activity [13]: 79%
- Activity [14]: 36%
- Activity [15]: 87%
- Activity [16]: 1.6%
- Activity [17]: 96%
- Activity [18]: 76%
- Activity [19]: 0.95%
- Activity [20]: 91%
- Activity [21]: 87%
- Activity [22]: 0%
- bioavailability [23]: 24%
